In assay [1] the target is T1, Type-1 angiotensin II receptor A (Rattus norvegicus, UniProt P25095).
T1 sequence (P25095 whole entry): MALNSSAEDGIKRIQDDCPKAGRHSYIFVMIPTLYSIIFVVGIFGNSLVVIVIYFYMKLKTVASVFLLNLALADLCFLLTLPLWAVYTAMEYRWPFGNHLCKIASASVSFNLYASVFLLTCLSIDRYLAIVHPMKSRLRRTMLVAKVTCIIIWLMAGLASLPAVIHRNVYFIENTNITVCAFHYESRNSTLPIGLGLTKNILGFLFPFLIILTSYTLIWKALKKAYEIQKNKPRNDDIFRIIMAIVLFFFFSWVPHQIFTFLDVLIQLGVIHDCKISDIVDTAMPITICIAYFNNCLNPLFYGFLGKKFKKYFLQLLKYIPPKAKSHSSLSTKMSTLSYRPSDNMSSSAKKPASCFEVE
Put plainly: Displacement of [125I]Ang 2 from AT1 receptor in rat liver membranes. It counts as cell membranes, Membrane. A digest of the protocol: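 Rat liver membranes (5 mg original tissue) incubated with [125I]Ang II (0.03 nM) and varying test compound in 50 mM Tris–HCl pH 7.4, 100 mM NaCl, 10 mM MgCl2, 1 mM EDTA, 0.025% bacitracin, 0.2% BSA; 25 °C for 2 h. Filtered onto polyethylamine-soaked GF/B filters, gamma counting. Nonspecific binding with 1 µM Ang II; triplicate.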

Assay [2] is described as follows: Displacement of [125I]Ang 2 from AT2 receptor in pig uterus membranes. It counts as cell membranes, Sus scrofa, Membrane. The procedure, abridged: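 Porcine uterine myometrial membranes (10 mg original tissue), with 1 µM losartan to block AT1, incubated with [125I]Ang II (0.03 nM) and varying test compound in Tris–HCl pH 7.4 buffer with NaCl, MgCl2, EDTA, bacitracin and BSA; 25 °C, 1.5 h. Filtered, gamma counted. Nonspecific binding with 1 µM Ang II. Ki via Cheng–Prusoff (Kd 0.73 nM), one-site fit; triplicate.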
In general terms: In a radioligand displacement assay an active substance lowers the binding of a labelled ligand.

For assay [3], the system named is NG108-15. Kind of assay: Induction of neurite outgrowth in NG108-15 cells at 1 nM after 3 days. In kind it is functional, cell-based. A digest of the protocol:
(§1)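 NG108-15 neuroblastoma×glioma cells (AT2 only; DMEM, 10% FBS, HAT) plated at 3.6·10⁴ cells/35 mm dish, then treated daily for 3 days, alone or with PD 123,319 added 30 min beforehand. Examined by phase-contrast microscopy.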

Assay [4] relates to NG108-15. Put plainly: Induction of neurite outgrowth in NG108-15 cells at 0.1 uM after 3 days. In kind it is functional, cell-based. The procedure, abridged: as §1

Calls of active or inactive are those of the source. The calls are words filed in the database; no cut-off is given here. Some results are limits rather than exact numbers.

In general, Ki refers to a dissociation constant, usually derived from enzyme kinetics or from competition with a known ligand.

Turning to `CCCCOC(=O)NS(=O)(=O)c1sc(CC(C)C)cc1-c1ccc(CC(N)=O)cc1`, the Ki is above 10 µM in assay [1] and 51 nM in assay [2].

`CCCCOC(=O)NS(=O)(=O)c1sc(CC(C)C)cc1-c1ccc(CC(=O)N(c2ccccc2)c2ccccc2)cc1`: the results for the Ki in assay [1] and in assay [2] were above 10 µM and 219 nM, respectively.

On to `CCCCOC(=O)NS(=O)(=O)c1sc(CC(C)C)cc1-c1ccc(CC(=O)N(CC)Cc2ccccc2)cc1`, for which the Ki in assay [1] was above 10 µM; in assay [2], 322 nM.

`CCCCOC(=O)NS(=O)(=O)c1sc(CC(C)C)cc1-c1ccc(CN(Cc2ccccc2)C(=O)CCCC)cc1`: the results for the inhibition constant Ki in assay [1] and in assay [2] were above 10 µM and 84 nM, respectively.

On to `CCCCOC(=O)NS(=O)(=O)c1sc(CC(C)C)cc1-c1ccc(CN(Cc2cccnc2)C(C)=O)cc1`, for which the Ki in assay [1] is above 10 µM; in assay [2], 59 nM.

As to `CCCCOC(=O)NS(=O)(=O)c1sc(CC(C)C)cc1-c1ccc(CN(C)CC#N)cc1`, the inhibition constant (Ki) was above 10 µM in assay [1] and above 10000 nM in assay [2].

With `CCCCOC(=O)NS(=O)(=O)c1sc(CC(C)C)cc1-c1ccc(CC(=O)NC)cc1`, the inhibitory constant (Ki) in assay [1] was above 10 µM; in assay [2] it was 80 nM.

Take `CCCCOC(=O)NS(=O)(=O)c1sc(CC(C)C)cc1-c1ccc(CNC(C)=O)cc1`: the Ki in assay [1] is above 10 µM; in assay [2] it was 5.8 nM.

As for `CCCCOC(=O)NS(=O)(=O)c1sc(CC(C)C)cc1-c1ccc(CC(=O)N(Cc2ccccc2)Cc2ccccc2)cc1`, the Ki in assay [1] is above 10 µM; in assay [2], 185 nM.

Turning to `CCCCCCNC(=O)Cc1ccc(-c2cc(CC(C)C)sc2S(=O)(=O)NC(=O)OCCCC)cc1`, the figures for the inhibitory constant (Ki) in assay [1] and in assay [2] were above 10 µM and 158 nM, respectively.

Turning to `CCCCOC(=O)NS(=O)(=O)c1sc(CC(C)C)cc1-c1ccc(CN(Cc2cccnc2)C(=O)c2ccccc2)cc1`, the inhibition constant (Ki) in assay [1] is above 10 µM; in assay [2], 404 nM.

Consider `CCCCOC(=O)NS(=O)(=O)c1sc(CC(C)C)cc1-c1ccc(CN(C(C)=O)c2ccc(C)cc2)cc1`, for which the Ki in assay [1] was above 10 µM; in assay [2], 60 nM.

Regarding `CCCCOC(=O)NS(=O)(=O)c1sc(CC(C)C)cc1-c1ccc(CN(C)C(C)=O)o1`, the figures for the Ki in assay [1] and in assay [2] were above 10 µM and 9.1 nM, respectively. The result with NG108-15 [3] was Active.

Take `CCCCOC(=O)NS(=O)(=O)c1sc(CC(C)C)cc1-c1ccc(CN(C)S(C)(=O)=O)cc1`: the figures for the Ki in assay [1] and in assay [2] were above 10 µM and 32 nM, respectively.

Regarding `CCCCOC(=O)NS(=O)(=O)c1sc(CC(C)C)cc1-c1ccc(CN(C)C(C)=O)cc1`, the values for the Ki in assay [1] and in assay [2] were above 10 µM and 8.8 nM, respectively. For the same compound, the result in the assay on NG108-15 [3] was Active.

For `CCCCOC(=O)NS(=O)(=O)c1sc(CC(C)C)cc1-c1ccc(CN(C)C=O)cc1`, the Ki in assay [1] is above 10 µM; in assay [2], 3.1 nM.

As for `CCCCOC(=O)NS(=O)(=O)c1sc(CC(C)C)cc1-c1ccc(CC(=O)N2CCSC2)cc1`, the Ki in assay [1] was above 10 µM; in assay [2], 133 nM.

On to `CCCCOC(=O)NS(=O)(=O)c1sc(CC(C)C)cc1-c1ccc(CN(Cc2ccccc2)C(C)=O)cc1`, for which the Ki in assay [1] was above 10 µM; in assay [2], 200 nM.

As for `CCCCOC(=O)NS(=O)(=O)c1sc(CC(C)C)cc1-c1ccc(CN(C)C(C)=O)cn1`, the Ki was above 10 µM in assay [1] and above 10000 nM in assay [2].

`CCCCOC(=O)NS(=O)(=O)c1sc(CC(C)C)cc1-c1ccc(CN(CC)C(=O)c2cccs2)cc1`: the inhibition constant (Ki) in assay [1] was above 10 µM; in assay [2] it was 138 nM.

On to `CCCCOC(=O)NS(=O)(=O)c1sc(CC(C)C)cc1-c1ccc(CC(=O)N(C)CCCC)cc1`, for which the Ki in assay [1] was above 10 µM; in assay [2], 367 nM.

On to `CCCCOC(=O)NS(=O)(=O)c1sc(CC(C)C)cc1-c1ccc(CN(C(=O)c2ccccc2)c2ccc(C)cc2)cc1`, for which the results for the Ki in assay [1] and in assay [2] were above 10 µM and 46 nM, respectively.

As for `CCCCOC(=O)NS(=O)(=O)c1sc(CC(C)C)cc1-c1ccc(CN(CC)C(C)=O)cc1`, the Ki in assay [1] is above 10 µM; in assay [2] it was 126 nM.

For the compound `CCCCOC(=O)NS(=O)(=O)c1sc(CC(C)C)cc1-c1ccc(CN(C)OC)cc1`, the Ki in assay [1] was above 10 µM; in assay [2], 2.8 nM. Besides, in the assay with NG108-15 [3], the result was Active.

`CCCCOC(=O)NS(=O)(=O)c1sc(CC(C)C)cc1-c1ccc(CN(C)C(=O)OCC)cc1`: the values for the inhibitory constant (Ki) in assay [1] and in assay [2] were above 10 µM and 9.7 nM, respectively.

Consider `CCCCOC(=O)NS(=O)(=O)c1sc(CC(C)C)cc1-c1ccc(CC(=O)N2CCOCC2)cc1`, for which the inhibition constant Ki in assay [1] is above 10 µM; in assay [2], 124 nM.

For the compound `CCCCOC(=O)NS(=O)(=O)c1sc(CC(C)C)cc1-c1ccc(CN(C)C)cc1`, the inhibitory constant (Ki) in assay [1] was above 10 µM; in assay [2], above 10000 nM.

`CCCCOC(=O)NS(=O)(=O)c1sc(CC(C)C)cc1-c1ccc(CN(C)C(=O)CCCC)cc1`: the Ki in assay [1] is above 10 µM; in assay [2], 12 nM.

As to `CCCCOC(=O)NS(=O)(=O)c1sc(CC(C)C)cc1-c1ccc(CC(=O)NCc2ccccc2)cc1`, the inhibition constant Ki in assay [1] was above 10 µM; in assay [2], 221 nM.

On to `CCCCOC(=O)NS(=O)(=O)c1sc(CC(C)C)cc1-c1ccc(CC(=O)Nc2ccc(C)cc2)cc1`, for which the Ki in assay [1] was above 10 µM; in assay [2], 58 nM.

Take `CCCCOC(=O)NS(=O)(=O)c1sc(CC(C)C)cc1-c1ccc(CC(=O)N(C)C)cc1`: the Ki in assay [1] is above 10 µM; in assay [2], 7 nM. In the assay with NG108-15 [4], the result was Active.

Consider `CCCCOC(=O)NS(=O)(=O)c1sc(CC(C)C)cc1-c1csc(CN(C)C(C)=O)c1`, for which the Ki in assay [1] was above 10 µM; in assay [2] it was above 10000 nM.

The record behind these values is ChEMBL document CHEMBL1139832, “Selective angiotensin II AT(2) receptor agonists devoid of the imidazole ring system” (Bioorg Med Chem, 2007).
